# Test results as given in ChEMBL document CHEMBL1143195, “Novel sulfonanilide analogs decrease aromatase activity in breast cancer cells: synthesis, biological evaluation, and ligand-based pharmacophore identification” (J Med Chem, 2008).
# Active and inactive are the calls of the source. No cut-off for these calls is given here.
# Molecular target: T1, Aromatase (Homo sapiens, UniProt P11511)
# T1 sequence (P11511 whole entry): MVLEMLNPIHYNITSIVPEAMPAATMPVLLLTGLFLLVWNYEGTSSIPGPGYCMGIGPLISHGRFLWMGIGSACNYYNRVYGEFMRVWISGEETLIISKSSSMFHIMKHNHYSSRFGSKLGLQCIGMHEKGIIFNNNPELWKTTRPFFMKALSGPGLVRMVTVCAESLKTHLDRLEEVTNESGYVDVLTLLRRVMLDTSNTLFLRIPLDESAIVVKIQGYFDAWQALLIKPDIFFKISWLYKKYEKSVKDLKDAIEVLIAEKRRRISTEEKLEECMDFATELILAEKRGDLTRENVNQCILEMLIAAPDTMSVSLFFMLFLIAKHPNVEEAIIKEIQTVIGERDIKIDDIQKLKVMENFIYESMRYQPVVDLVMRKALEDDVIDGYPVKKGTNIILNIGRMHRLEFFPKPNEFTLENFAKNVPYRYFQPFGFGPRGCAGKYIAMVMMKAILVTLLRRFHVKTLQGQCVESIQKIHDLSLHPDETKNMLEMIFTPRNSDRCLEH
# Assay: Inhibition of aromatase in human SKBR3 cells by tritiated water release assay
# Assay type: cell-based
# Details: sk-br-3
# Procedure, shortened: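 Subconfluent SK-BR-3 cells were switched to defined DMEM/F12 (human albumin, transferrin, insulin) and treated 24 h at five concentrations in triplicate (0.1% DMSO vehicle). They were then incubated 3 h with 100 nM [1β-3H]-androstenedione. TCA-precipitated medium was chloroform-extracted and charcoal-treated, and 3H2O counted as pmol/h/10^6 cells, normalized by DNA assay. IC50 was taken from sigmoidal dose–response fits.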
row,SMILES,IC50 [nM]
1,CC(C)Oc1cc([N+](=O)[O-])ccc1NS(C)(=O)=O,5870
2,CN(c1ccc([N+](=O)[O-])cc1OCc1ccc([N+](=O)[O-])cc1)S(C)(=O)=O,490
3,O=[N+]([O-])c1ccc(S(=O)(=O)Nc2ccc([N+](=O)[O-])cc2OCc2ccccc2)cc1,2170
4,Cc1ccc(COc2cc([N+](=O)[O-])ccc2NS(C)(=O)=O)cc1,1750
5,CS(=O)(=O)Nc1ccc([N+](=O)[O-])cc1OCc1ccccc1,2140
6,CN(c1ccc([N+](=O)[O-])cc1OC1CCCCC1)S(C)(=O)=O,470
7,CN(c1ccc([N+](=O)[O-])cc1OCc1ccc(F)cc1)S(C)(=O)=O,1780
8,CN(c1ccc([N+](=O)[O-])cc1OCc1ccc(Cl)cc1)S(C)(=O)=O,2400
9,CC(C)c1ccc(COc2cc([N+](=O)[O-])ccc2NS(C)(=O)=O)cc1,7450
10,O=C(Nc1ccc([N+](=O)[O-])cc1OCc1ccccc1)c1ccc2ccccc2c1,> 25000
11,CS(=O)(=O)Nc1ccc([N+](=O)[O-])cc1OCc1ccc(Cl)cc1,290
12,CS(=O)(=O)Nc1ccc([N+](=O)[O-])cc1OCc1ccc(-c2ccccc2)cc1,850
13,COc1ccc(COc2cc([N+](=O)[O-])ccc2N(C)S(C)(=O)=O)cc1,470
14,CN(c1ccc(NC(=O)c2ccc(C#N)cc2)cc1OCc1ccccc1)S(C)(=O)=O,440
15,CS(=O)(=O)Nc1ccc([N+](=O)[O-])cc1OCc1ccc2ccccc2c1,2170
16,CS(=O)(=O)Nc1ccc([N+](=O)[O-])cc1OCc1cccc2ccccc12,5740
17,CN(c1ccc([N+](=O)[O-])cc1OC1CCCC1)S(C)(=O)=O,440
18,CS(=O)(=O)Nc1ccc([N+](=O)[O-])cc1OCc1ccc([N+](=O)[O-])cc1,400
19,CN(c1ccc([N+](=O)[O-])cc1OCCc1ccccc1)S(C)(=O)=O,520
20,O=C(Nc1ccc([N+](=O)[O-])cc1OCc1ccccc1)c1ccc([N+](=O)[O-])cc1,> 25000
21,Cc1ccc(S(=O)(=O)Nc2ccc([N+](=O)[O-])cc2OCc2ccccc2)cc1,17400

row,SMILES,IC50 [nM]
1,CN(c1ccc([N+](=O)[O-])cc1OCc1ccccc1-c1ccccc1)S(C)(=O)=O,330
2,CN(c1ccc([N+](=O)[O-])cc1OCc1ccc(Br)cc1)S(C)(=O)=O,330
3,CC(C)Oc1cc([N+](=O)[O-])ccc1N(C)S(C)(=O)=O,2810
4,CCCOc1cc([N+](=O)[O-])ccc1NS(C)(=O)=O,2510
5,CCC(CC)Oc1cc([N+](=O)[O-])ccc1N(C)S(C)(=O)=O,230
6,O=C(Nc1ccc([N+](=O)[O-])cc1OCc1ccccc1)c1ccc(Cl)c(Cl)c1,> 25000
7,O=C(Nc1ccc([N+](=O)[O-])cc1OCc1ccccc1)c1ccc(Cl)c([N+](=O)[O-])c1,> 25000
8,CN(c1ccc(NC(=O)c2ccc(Cl)c([N+](=O)[O-])c2)cc1OCc1ccccc1)S(C)(=O)=O,690
9,CS(=O)(=O)Nc1ccc([N+](=O)[O-])cc1OCc1ccccc1-c1ccccc1,260
10,CC(=O)Nc1ccc([N+](=O)[O-])cc1OCc1ccccc1,1180
11,CS(=O)(=O)Nc1ccc([N+](=O)[O-])cc1OCc1ccc(F)cc1,580
12,CS(=O)(=O)Nc1ccc([N+](=O)[O-])cc1OCc1ccc(Br)cc1,5850
13,CS(=O)(=O)Nc1ccc([N+](=O)[O-])cc1OCCc1ccccc1,230
14,CN(c1ccc(NC(=O)C2CCCCC2)cc1OCc1ccccc1)S(C)(=O)=O,250
15,CCCCCCOc1cc([N+](=O)[O-])ccc1NS(C)(=O)=O,2670
16,CCCOc1cc([N+](=O)[O-])ccc1N(C)S(C)(=O)=O,760
17,O=C(Nc1ccc([N+](=O)[O-])cc1OCc1ccccc1)c1ccc(-c2ccccc2)cc1,> 25000
18,O=C(Nc1ccc([N+](=O)[O-])cc1OCc1ccccc1)c1cccc([N+](=O)[O-])c1,> 25000
19,CN(c1ccc([N+](=O)[O-])cc1OCc1ccc2ccccc2c1)S(C)(=O)=O,2680
20,CN(c1ccc([N+](=O)[O-])cc1OCC1CCCCC1)S(C)(=O)=O,960
21,CC(=O)Nc1ccc(N(C)S(C)(=O)=O)c(OCc2ccccc2)c1,16700

row,SMILES,IC50 [nM]
1,O=C(Nc1ccc([N+](=O)[O-])cc1OCc1ccccc1)C1CCCCC1,> 25000
2,CN(c1ccc([N+](=O)[O-])cc1OCc1ccccc1)S(C)(=O)=O,810
3,CN(c1ccc(N)cc1OCc1ccccc1)S(C)(=O)=O,1100
4,CN(c1ccc(NC(=O)c2ccc(-c3ccccc3)cc2)cc1OCc1ccccc1)S(C)(=O)=O,120
5,CN(c1ccc([N+](=O)[O-])cc1OCc1cccc2ccccc12)S(C)(=O)=O,1170
6,Cc1ccc(C)c(COc2cc([N+](=O)[O-])ccc2NS(C)(=O)=O)c1,370
7,CS(=O)(=O)Nc1ccc([N+](=O)[O-])cc1OCC1CCCCC1,1210
8,N#Cc1ccc(C(=O)Nc2ccc([N+](=O)[O-])cc2OCc2ccccc2)cc1,> 25000
9,CS(=O)(=O)Nc1ccc([N+](=O)[O-])cc1OC1CCCCC1 [NS-398],680
10,CCCCCCCCCOc1cc([N+](=O)[O-])ccc1N(C)S(C)(=O)=O,3960
11,CCCCCCOc1cc([N+](=O)[O-])ccc1N(C)S(C)(=O)=O,4490
12,CS(=O)(=O)Nc1ccc([N+](=O)[O-])cc1OC1CCCC1,870
13,CN(c1ccc(NC(=O)c2ccc3ccccc3c2)cc1OCc1ccccc1)S(C)(=O)=O,1070
14,CN(c1ccc(NC(=O)c2ccc(Cl)c(Cl)c2)cc1OCc1ccccc1)S(C)(=O)=O,690
15,O=C(Nc1ccc([N+](=O)[O-])cc1OCc1ccccc1)c1ccccc1,> 25000
16,CCCCCCCCCOc1cc([N+](=O)[O-])ccc1NS(C)(=O)=O,910
17,Cc1ccc(COc2cc([N+](=O)[O-])ccc2N(C)S(C)(=O)=O)cc1,2330
18,CN(c1ccc([N+](=O)[O-])cc1OCc1ccc(-c2ccccc2)cc1)S(C)(=O)=O,650
19,CCC(CC)Oc1cc([N+](=O)[O-])ccc1NS(C)(=O)=O,300
20,CN(c1ccc(NC(=O)c2ccccc2)cc1OCc1ccccc1)S(C)(=O)=O,1770
21,COc1ccc(COc2cc([N+](=O)[O-])ccc2NS(C)(=O)=O)cc1,7820

# System: SK-BR-3
# Assay: Cytotoxicity against human SKBR3 cells by diphenylamine DNA assay
# Assay type: functional, cell-based
# Details: not given
row,SMILES,Activity
1,Cc1ccc(C)c(COc2cc([N+](=O)[O-])ccc2N(C)S(C)(=O)=O)c1,Active
2,CC(C)c1ccc(COc2cc([N+](=O)[O-])ccc2N(C)S(C)(=O)=O)cc1,Active
